According to ChEMBL document CHEMBL1133659, “3,4-dihydro-2(1H)-quinolinone as a novel antidepressant drug: synthesis and pharmacology of 1-[3-[4-(3-chlorophenyl)-1-piperazinyl]propyl]-3,4- dihydro-5-methoxy-2(1H)-quinolinone and its derivatives” (J Med Chem, 2000):
Several values for one entry are separate records, joined by “and”; a condition that tells them apart may be missing. Equal entries are not always repeated.

Columns and labels:
[1] = target: T1, Sigma non-opioid intracellular receptor 1 (Rattus norvegicus, UniProt Q9R0C9); assay: Binding affinity for sigma receptor was evaluated by the inhibitory effect on [3H]DTG to rat whole brain membranes; format: cell membranes
In short: (§1)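 Bound ligand collected by filtration onto PEI-soaked filters and counted by scintillation; nonspecific binding defined with haloperidol. IC50 by nonlinear least-squares fit; mean ± SE of three experiments, or a single experiment where no SE is given.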

[2] = organism: Mus musculus; assay: Effect on the sleeping time of mice before halothane load (control group); format: functional
In short: (§2)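 Groups of 10 mice received compound orally 1 h before testing, at 100 mg/kg unless another dose is noted. Vehicle was 0.5% gum arabic in 0.9% saline, and controls received vehicle alone. Mice were exposed to 4% halothane in air at 2 L/min. Sleeping time ran from loss to recovery of righting reflex (mean ± SE s), expressed as % of control. Two-tailed t-test was used.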

[3] = tested on: Mus musculus; assay: Effect on the sleeping time of mice anesthetized with halothane (treated group); format: functional; in short: as §2
[4] = target: T1, Sigma non-opioid intracellular receptor 1; assay: Binding affinity for sigma receptor was evaluated by the inhibitory effect on [3H]DTG to rat whole brain membranes.; format: functional, cell membranes; in short: as §1
[5] = organism: Mus musculus; assay: Effect on recovery time for coma induced in mice by cerebral concussion (treated group); format: functional
In short: (§3)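 Groups of 10 mice received compound orally 1 h before head concussion, at 100 mg/kg unless another dose is noted. Vehicle was 0.5% gum arabic in saline, and controls received vehicle alone. The read-out was time to reappearance of the righting reflex (mean ± SE s), expressed as % of control. Two-tailed t-test was used.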

[6] = organism: Mus musculus; assay: Effect on recovery time for coma induced in mice by cerebral concussion (control group); format: functional; in short: as §3
[7] = tested on: Mus musculus; assay: Effect on the time required for recovery from coma induced in mice by cerebral concussion at the dose of 10 mg/kg po; format: functional
In short: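 In the concussion-coma test in mice (n = 10), compound was given orally 1 h before concussion, and antagonists were pre-dosed 15 min to 1 h before the test compound. The read-out was time to recovery of the righting reflex as % of control. Statistics were two-tailed t-test versus control and one-way ANOVA with Dunnett's test versus the treated group.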

[8] = tested on: Mus musculus; assay: Effect on the sleeping time of mice anesthetized with halothane (treated group) (30 mg/kg); format: functional; in short: as §2
[9] = tested on: Mus musculus; assay: Effect on Immobility Time in the Forced-Swimming Test in Mice at the dose of 0 mg/kg po; format: functional
In short: (§4)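 Mice, 8 per group. Dosing was oral, either as a single dose 1 h before testing on day 2 or repeated once daily for 4 days. Each mouse swam 6 min in a cylinder with 6 cm of water at 22-23 °C, and immobility was scored over the last 4 min. Results are mean ± SE seconds and % of control, analysed by one-way ANOVA with Dunnett's test.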

[10] = tested on: Mus musculus; assay: Effect on Immobility Time in the Forced-Swimming Test in Mice at the dose of 10 mg/kg po; format: functional; in short: as §4
[11] = tested on: Mus musculus; assay: Effect on Immobility Time in the Forced-Swimming Test in Mice at the dose of 1 mg/kg po; format: functional; in short: as §4

T1 sequence (Q9R0C9 whole entry): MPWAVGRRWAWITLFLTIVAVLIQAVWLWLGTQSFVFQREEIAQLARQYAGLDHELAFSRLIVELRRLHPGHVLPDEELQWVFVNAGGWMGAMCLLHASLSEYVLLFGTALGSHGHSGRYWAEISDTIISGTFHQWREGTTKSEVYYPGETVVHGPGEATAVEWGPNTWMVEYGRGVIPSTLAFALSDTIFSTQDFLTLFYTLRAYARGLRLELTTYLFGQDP

Row | Compound | IC50 [1] [nM] | Sleeping time [2] [s] | Sleeping time [3] [s] | RRT [5] [s] | RRT [6] [s] | further results
1 | O=c1ccc2ccc(O)cc2n1CCCN1CCN(c2ccc(F)cc2)CC1 | 1320 | 561 | 582 |  |  | 
2 | COc1cccc2c1CCC(=O)N2CCCN1CCN(c2cccc(O)c2)CC1 |  | 483 | 400 |  |  | IC50 [4]: 810 nM
3 | COc1cccc2c1CCC(=O)N2CCCN1CCN(c2cccc(F)c2)CC1 |  | 465 | 600 |  |  | 
4 | COc1cccc2c1CCC(=O)N2CCCCN1CCN(c2cccc(Cl)c2)CC1 |  | 478 | 549 |  |  | 
5 | COc1cccc2c1CCC(=O)N2CCCN1CCN(c2cccc(C)c2)CC1 |  | 353 | 426 |  |  | 
6 | COc1cccc(N2CCN(CCCN3C(=O)CCc4c(OC)cccc43)CC2)c1 |  | 478 | 579 |  |  | 
7 | COc1cccc2c1CCC(=O)N2CCCN1CCN(c2ccc(Cl)cc2)CC1 |  | 465 | 496 |  |  | IC50 [4]: 460 nM
8 | CSc1cccc2c1CCC(=O)N2CCCN1CCN(c2cccc(Cl)c2)CC1 |  | 363 | 439 |  |  | 
9 | COc1cccc2c1CCC(=O)N2CCCN1CCN(c2cccc([N+](=O)[O-])c2)CC1 | 870 | 553 | <339 | <74 | 141 | 
10 | COc1cccc2c1CCC(=O)N2CCCN1CCN(c2cccc(C#N)c2)CC1 |  | 553 | 465 |  |  | 
11 | Cc1ccccc1NC(=N)Nc1ccccc1C |  |  |  | <101 | 153 | RRT [7]: <81 s and <210 s
12 | COc1cccc2c1CCC(=O)N2CCCN1CCN(c2cccc(Cl)c2)CC1.CS(=O)(=O)O.O |  | 613 |  | <49 | 165 | Sleeping time [8]: <414 s; Time [9]: 199 s; Time [10]: <138 s; Time [11]: <140 s
13 | COc1ccc2c(c1)N(CCCN1CCN(c3cccc(Cl)c3)CC1)C(=O)CC2 |  | 566 | <1280 |  |  | 
14 | COc1cccc2c1CCC(=O)N2CCCN1CCN(c2ccccc2Cl)CC1 | 260 | 465 | 675 |  |  | 
15 | COc1ccc2c(c1)CCC(=O)N2CCCN1CCN(c2cccc(Cl)c2)CC1 |  | 566 | <770 |  |  | 
16 | COc1cccc2c1CCC(=O)N2CCCN1CCN(c2cccc(Cl)c2)CC1.Cl |  | 566 | <294 | <36 | 180 | Time [9]: 115 s; Time [10]: <61 s; Time [11]: <56 s
17 | NC(=O)[C@@H]1CCCN1C(=O)[C@H](Cc1c[nH]cn1)NC(=O)[C@@H]1CCC(=O)N1 [PROTIRELIN] |  | 663 | <377 | <44 | 173 | 
18 | COc1cccc2c1ccc(=O)n2CCCN1CCN(c2cccc(Br)c2)CC1 |  |  |  | <70 | 122 | 
19 | COc1cccc2c1ccc(=O)n2CCCN1CCN(c2cccc(C(F)(F)F)c2)CC1 | 820 |  |  | <65 | 128 | 
20 | COc1cccc2c1CCC(=O)N2CCCN1CCN(c2cccc(C(F)(F)F)c2)CC1 | 490 | 379 | <250 | <48 | 134 | 
21 | O=c1ccc2ccccc2n1CCCN1CCN(c2cccc(Cl)c2)CC1 | 620 | 616 | 704 | 111 | 138 | 
22 | COc1cccc2c1N(CCCN1CCN(c3cccc(Cl)c3)CC1)C(=O)CC2 | 600 |  |  | 109 | 128 | 
